Data: article PMC8012241 (Alzheimer's & Dementia : Translational Research & Clinical …, 2021)
Peptide text beside a SMILES is read from it.

How the values were obtained:
A549 cells = test: Effect on the growth of A549 cells; type: cell-based, human; conditions: 72 hours
Outline: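 A549 cells were grown in DMEM with 10% FBS and penicillin/streptomycin at 37°C in 5% CO2, then seeded at 4 x 10^3 cells/well. After 24 h the medium was replaced and cells were treated with 0.2 mM test peptide, 0.2 mM FLAG peptide or 4 µM cisplatin for 72 h. WST-8 was added for 1 h. Absorbance was read at 450 nm against a 620 nm reference.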

[1] = In vitro stability in plasma and whole blood; type: in vitro ADME; conditions: data not shown
[2] = molecular target: solid insoluble form Aβ42 (s‐Aβ42) (Homo sapiens, UniProt P05067); test: Proteolysis of solid insoluble s-Aβ42 by the peptide; type: biochemical; conditions: over 7 days; 27% with peptide minus 17% without
Outline: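 s-Aβ42 (0.3 mg), washed with CH3CN and CH3OH, was incubated with or without peptide (1 mM final) with HSA (0.125% w/v) in PBS at 37°C for 7 days, at five times the a-Aβ42 scale. HPLC was run daily and fragments were identified by ESI-MS. Solid weight was recorded on day 0 and day 7. The net decrease ratio is the with-peptide decrease minus the without-peptide decrease.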

[3] = Plasma level and brain uptake following intraperitoneal and nasal administration; type: in vivo, male ddY mice; conditions: mouse; for AUC(0-t): male, ddY, 1 mg
Outline: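 Male ddY mice (25 g) received 1 mg of peptide either intranasally into the left nostril (100 mg/mL in PBS, 10 µL) or intraperitoneally (10 mg/mL in PBS). Blood was drawn at 5, 15 and 30 min. Brains were taken at 30 min after saline/heparin cardiac perfusion. Plasma and brain homogenate were extracted with methanol and assayed by positive-mode LC/MS on C18 (acetonitrile:0.1% acetic acid 10/90). AUC was computed to 30 min.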

[4] = Plasma clearance following intravenous bolus injection; type: in vivo, Male Wistar/ST rats; conditions: rat
[5] = molecular target: authentic soluble form Aβ42 (a‐Aβ42) (Homo sapiens, UniProt P05067); conditions: cleaved in the central region; cited from earlier work
amyloid beta 42 (Aβ42) = conditions: serine protease inhibitor AEBSF; cited from earlier work
[6] = male, Wistar/ST, plasma, iv, 2 mg/animal

Chain of authentic soluble form Aβ42 (a‐Aβ42) (P05067 672-713): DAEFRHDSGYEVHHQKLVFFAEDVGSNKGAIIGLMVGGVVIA
Chain of solid insoluble form Aβ42 (s‐Aβ42) (P05067 672-713): as above

With CC[C@H](C)[C@H](NC(=O)[C@H](CCSC)NC(=O)[C@H](CCCNC(=N)N)NC(=O)[C@H](Cc1ccc(O)cc1)NC(=O)[C@H](C)NC(=O)[C@H](CCC(N)=O)NC(=O)CNC(=O)[C@H](CCCCN)NC(=O)[C@@H](N)CO)C(=O)O [ANA‐TA9] (H-SKGQAYRMI-OH) the “effect on the growth of A549 cells” value (A549 cells; 0.2 mM, WST-8, compared to 0.2 mM FLAG peptide control) was “did not show a significant inhibitory effect”, the “in vitro stability in plasma and whole blood” value [1] was “not particularly labile” and the “decreasing ratio of s‐Aβ42 by ANA‐TA9 (corrected for incubation without peptide)” value [2] was 10%. The AUC(0-t) ([3]; inhaled or intranasal) was 27.2 ng·h/mL, the AUC(0-t) ([3]; ip) was 193 ng·h/mL and the “nasal AUC as percentage of intraperitoneal AUC” value ([3]; up to 30 minutes, 1 mg each route) was 14%. The AUC [4, 6] was 124 ng·h/mL, the clearance [4, 6] was 270 mL/min and the “initial half‐life in plasma” value ([4]; i.v. bolus 2 mg/head, LC/MS) was 10 s. The “plasma concentration post‐injection” value ([4]; i.v. bolus 2 mg/head, within 15 minutes post-injection, LC/MS) was “below the detection limit”.
In the case of [NH2][Pt]([NH2])([Cl])[Cl] [CDDP, Cisplatin, reference compound], the “effect on the growth of A549 cells” value (A549 cells; 4 μM, WST-8, positive control) is reported as “inhibited the growth”.
For YKGSGFRMI [JAL‐TA9], the “cleavage of a‐Aβ42 and s‐Aβ42” value [5] is listed as “cleaved” and the “effect of AEBSF on proteolytic activity” value (amyloid beta 42 (Aβ42)) is listed as “completely inhibited”.
